Results reported in paper PMC3594550 (Bioorganic & medicinal chemistry, 2012).
Where no end group is shown, it is not given here.

Tests used:
[1] = target: Grb2 SH3C – Gab2b peptide interaction (Homo sapiens, UniProt P62993); assay: Biochemical competition assay; format: binding; settings: for competition assay result in words: compound 5 mM; for Hill slope of inhibition curve: concentration-response
Method in brief: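 Then 30 min with streptavidin-sepharose beads carrying biotinylated Gab2b peptide; washed with PBS-T. Bound protein read by SDS-PAGE, Coomassie and densitometry, normalised to no-inhibitor control (100%). Sigmoidal inhibition fit by nonlinear regression.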

Grb2 SH3C domain = Grb2 SH3C domain (Homo sapiens, UniProt P62993); assay: Surface plasmon resonance; format: binding; settings: for SPR classification (binder / non-binder) / SPR observed binding behavior (stoichiometry): 50 and 100 µM compound; for SPR classification (binder / non-binder): cut-off 5 RU at 100 µM (KD ≤ 1 mM); for SPR observed binding behavior (stoichiometry): maximum theoretical response 56 RU for 1:1 binding; for SPR binding behavior above concentrations of 200 µM: compound > 200 µM
Method in brief: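 Untagged human Grb2 SH3C amine-coupled (EDC/NHS; 100 µM, pH 4.0 acetate) to a CM5 chip at 1500 RU. Compound in HBS-N (10 mM Hepes pH 7.4, 150 mM NaCl) with 5.0% DMSO and 0.01% Tween 20, injected 120 s at 40 µL/min, 25 °C. Double referenced against protein-free cell and buffer blank. DMSO-only and Gab2b peptide (24 µM) controls were run.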

[2] = Solubility / precipitation observed while handling in the competition assay; format: physicochemical
Grb2 SH3C [3] = settings: read-out: Kd towards Grb2 SH3C; cited from earlier work
Grb2 SH3C [4] = target: Grb2 SH3C (Homo sapiens, UniProt P62993); assay: Isothermal titration calorimetry; format: binding; settings: 1 mM compound titrated into 20 µM Grb2 SH3C, 25 °C
Method in brief: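 Purified Grb2 SH3C (20 µM) in 50 mM Hepes pH 7.5, 50 mM NaCl, 0.5% DMSO, clarified and degassed, 25 °C. Compound (1 mM, same buffer) injected once at 4 µL, then 18 × 15 µL. Heat peaks integrated per mole of compound and plotted against compound:protein molar ratio.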

Grb2 SH3C domain, sequence (P62993 156-215 limits assumed): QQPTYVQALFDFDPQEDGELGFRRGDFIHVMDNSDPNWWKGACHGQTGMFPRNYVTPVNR
Grb2 SH3C – Gab2b peptide interaction, sequence (P62993 156-215 limits assumed): as above
Grb2 SH3C (Homo sapiens, UniProt P62993), sequence (P62993 156-215 limits assumed): as above

| competition assay result in words [1] | SPR classification (binder / non-binder) (Grb2 SH3C domain) | SPR observed binding behavior (stoichiometry) (Grb2 SH3C domain) | Compound | other results |
| --- | --- | --- | --- | --- |
| – | binders | superstoichiometric | Cl.Cl.NC1CCC(NC2CCC(N)CC2)CC1 (centres unmarked) [compound 147] | SPR dissociation (Grb2 SH3C domain): long dissociation time; SPR response relative to the maximum theoretical response (Grb2 SH3C domain): over 10 times; SPR response level (Grb2 SH3C domain; maximum theoretical response 56 RU): ~600 RU |
| – | binders | – | Cc1ccc(O)c(C2CC(=O)NC(N)=N2)c1 (centres unmarked) [compound 156] | SPR sensorgram quality (Grb2 SH3C domain): poor sensorgram shape |
| – | binders | – | CC1(C)N=C(N)N=C(N)N1c1cccc(CCCCc2cccc(N)c2)c1.Cl [compound 3, 1-(3-(4-(3-Aminophenyl)butyl)phenyl)-6,6-dime thyl-1,6-dihydro-1,3,5-triazine-2,4-diamine•HCl] | ITC response (Grb2 SH3C [4]): no measurable response above background; Hill slope of inhibition curve [1]: −3.1; SPR binding behavior above concentrations of 200 µM (Grb2 SH3C domain): superstoichiometric binding |
| – | binders | – | CC1(C)N=C(N)N=C(N)N1c1cccc(OCc2cccc(N)c2)c1.Cl [compound 1] | – |
| – | binders | superstoichiometric | CC1(C)N=C(N)N=C(N)N1c1cccc(/C=C/C=C/c2cccc([N+](=O)[O-])c2)c1.Cl [compound 5, 6,6-Dimethyl-1-(3-((1E,3E)-4-(3-nitrophenyl)buta-1,3-dien-1-yl)phenyl)-1,6-dihydro-1,3,5-triazine-2,4-diamine•HCl] | ITC response (Grb2 SH3C [4]): significant reaction heats; Hill slope of inhibition curve [1]: −5.0; fold increase in affinity relative to compound 3 ([1]; ratio of apparent IC50 values): 18 fold; SPR binding behavior above concentrations of 200 µM (Grb2 SH3C domain): superstoichiometric binding |
| – | binders | – | CC(=O)c1ccc(/N=N/c2c(N)nc(N)nc2N)cc1 [compound 46] | aqueous solubility [2]: poor aqueous solubility |

Further lines, the compound ahead of its results:

| Compound | competition assay result in words [1] | SPR classification (binder / non-binder) (Grb2 SH3C domain) | SPR observed binding behavior (stoichiometry) (Grb2 SH3C domain) | other results |
| --- | --- | --- | --- | --- |
| CC1(C)N=C(N)N=C(N)N1c1cccc(OCCOc2cccc(N)c2)c1.Cl [compound 9] | no activity | binders | superstoichiometric | – |
| CC1(C)N=C(N)N=C(N)N1c1cccc(OCC#N)c1.Cl [compound 41] | – | binders | – | inhibition in concentration-response experiment ([1]; dose range up to 20 mM, data not shown): unquantifiably weak inhibition; SPR binding behavior above concentrations of 200 µM (Grb2 SH3C domain): superstoichiometric binding |
| Br.CC1(C)N=C(N)N=C(N)N1c1cccc(CO)c1 [compound 47] | no activity | no activity | – | – |
| Cc1ccc(C(/C=C/c2ccccc2)=N/NC(=N)N)cc1.Cl [compound 164] | nearly complete inhibition | binders | superstoichiometric | precipitation during the assay ([2]; competition assay buffer, compound 5 mM): precipitated during the assay |
| 15-mer Gab2 peptide: positive control Gab2b peptide; sequence: IQPPPVNRNLKPDRK-amide (IQPPPVNRNLKPDRK-NH2) | – | – | – | Kd (Grb2 SH3C [3]): 3.2 µM |
| CC1(C)N=C(N)N=C(N)N1c1cc(C(F)(F)F)cc(C(F)(F)F)c1.Cl [compound 11] | no activity | no activity | – | – |
